Assay results from article PMC4764504 (Journal of medicinal chemistry, 2015).
“And” between values parts separate entries of the source, which are not always exact repeats. Equal values may be shown once.

Assays:
[1] = test system: BALB/c Mice with Subcutaneous Flank DBT Tumors; assay: Whole body biodistribution in mice with subcutaneous DBT gliomas; type: in vivo, mouse; details: for biodistribution, tumor uptake: subcutaneous DBT tumor
Outline: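 Male BALB/c mice carried subcutaneous flank DBT tumors (5 × 10⁵ cells) and were used at day 14. Under 1% isoflurane–oxygen, each received ~56 μCi (2.07 MBq) of ⁷⁶Br-labelled or 45 μCi (1.67 MBq) of ¹²³I-labelled test compound by tail vein in 0.9% saline. Mice were killed at 5 min, 30 min, 1, 3 and 24 h (n = 4 per time). Tissues were weighed and γ-counted with decay correction, giving % ID/g.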

DBT glioma cells = assay: Competitive amino acid cell uptake assays; type: cell-based, mouse; details: 60 s, 37 °C
Outline: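 Mouse DBT glioma cells were seeded at 1 × 10⁵ cells/well and grown 48 h in 10% FBS DMEM under 5% CO₂. Cells were washed twice in 37 °C buffer, then exposed for 60 s at 37 °C, pH 7.40, to the radiotracer. Buffers were Na phosphate-buffered saline or choline-substituted Na-free buffer. Controls had 10 mM sucrose; BCH was 10 mM. Cells were washed with ice-cold buffer, lysed in 0.2% SDS/0.2 M NaOH, γ-counted, and normalized to added activity and BCA protein. Values are % of control, triplicate × two plates.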

biodistribution, blood ([1]; 5 min after i.v. injection): 3.86 ± 0.50 % ID/g
biodistribution, blood ([1]; 30 min after i.v. injection): 1.07 ± 0.16 % ID/g
biodistribution, blood ([1]; 1 h after i.v. injection): 0.37 ± 0.05 % ID/g
biodistribution, blood ([1]; 3 h after i.v. injection): 0.07 ± 0.02 % ID/g
biodistribution, blood ([1]; 24 h after i.v. injection): 0.0005 ± 0.0000 % ID/g
biodistribution, bone ([1]; 5 min after i.v. injection): 1.94 ± 0.28 % ID/g
biodistribution, bone ([1]; 30 min after i.v. injection): 1.20 ± 0.21 % ID/g
biodistribution, bone ([1]; 1 h after i.v. injection): 0.55 ± 0.39 % ID/g
biodistribution, bone ([1]; 3 h after i.v. injection): 0.39 ± 0.35 % ID/g
biodistribution, bone ([1]; 24 h after i.v. injection): 0.0042 ± 0.0020 % ID/g
biodistribution, brain ([1]; 5 min after i.v. injection): 0.27 ± 0.03 % ID/g
biodistribution, brain ([1]; 30 min after i.v. injection): 0.17 ± 0.04 % ID/g
biodistribution, brain ([1]; 1 h after i.v. injection): 0.27 ± 0.35 % ID/g
biodistribution, brain ([1]; 3 h after i.v. injection): 0.07 ± 0.00 % ID/g
biodistribution, brain ([1]; 24 h after i.v. injection): 0.0010 ± 0.0003 % ID/g
biodistribution, fat ([1]; 5 min after i.v. injection): 0.87 ± 0.26 % ID/g
biodistribution, fat ([1]; 30 min after i.v. injection): 0.22 ± 0.09 % ID/g
biodistribution, fat ([1]; 1 h after i.v. injection): 0.19 ± 0.07 % ID/g
biodistribution, fat ([1]; 3 h after i.v. injection): 0.04 ± 0.01 % ID/g
biodistribution, heart ([1]; 5 min after i.v. injection): 2.30 ± 0.02 % ID/g
biodistribution, heart ([1]; 30 min after i.v. injection): 1.78 ± 0.35 % ID/g
biodistribution, heart ([1]; 1 h after i.v. injection): 0.90 ± 0.06 % ID/g
biodistribution, heart ([1]; 3 h after i.v. injection): 0.18 ± 0.05 % ID/g
biodistribution, heart ([1]; 24 h after i.v. injection): 0.0005 ± 0.0005 % ID/g
biodistribution, kidney ([1]; 5 min after i.v. injection): 31.27 ± 6.91 % ID/g
biodistribution, kidney ([1]; 30 min after i.v. injection): 9.90 ± 3.24 % ID/g
biodistribution, kidney ([1]; 1 h after i.v. injection): 2.68 ± 0.55 % ID/g
biodistribution, kidney ([1]; 3 h after i.v. injection): 0.39 ± 0.09 % ID/g
biodistribution, kidney ([1]; 24 h after i.v. injection): 0.0032 ± 0.0017 % ID/g
biodistribution, liver (all) ([1]; 5 min after i.v. injection): 2.83 ± 0.25 % ID/g
biodistribution, liver (all) ([1]; 30 min after i.v. injection): 0.91 ± 0.20 % ID/g
biodistribution, liver (all) ([1]; 1 h after i.v. injection): 0.25 ± 0.03 % ID/g
biodistribution, liver (all) ([1]; 3 h after i.v. injection): 0.07 ± 0.02 % ID/g
biodistribution, liver (all) ([1]; 24 h after i.v. injection): 0.0006 ± 0.0002 % ID/g
biodistribution, lung ([1]; 5 min after i.v. injection): 3.54 ± 0.31 % ID/g
biodistribution, lung ([1]; 30 min after i.v. injection): 1.01 ± 0.28 % ID/g
biodistribution, lung ([1]; 1 h after i.v. injection): 0.33 ± 0.06 % ID/g
biodistribution, lung ([1]; 3 h after i.v. injection): 0.06 ± 0.02 % ID/g
biodistribution, lung ([1]; 24 h after i.v. injection): 0.0007 ± 0.0006 % ID/g
biodistribution, muscle ([1]; 5 min after i.v. injection): 1.65 ± 0.05 % ID/g
biodistribution, muscle ([1]; 30 min after i.v. injection): 1.41 ± 0.22 % ID/g
biodistribution, muscle ([1]; 1 h after i.v. injection): 0.68 ± 0.17 % ID/g
biodistribution, muscle ([1]; 3 h after i.v. injection): 0.12 ± 0.06 % ID/g
biodistribution, muscle ([1]; 24 h after i.v. injection): 0.0011 ± 0.0006 % ID/g
biodistribution, pancreas ([1]; 5 min after i.v. injection): 29.26 ± 8.15 % ID/g
biodistribution, pancreas ([1]; 30 min after i.v. injection): 21.03 ± 4.38 % ID/g
biodistribution, pancreas ([1]; 1 h after i.v. injection): 5.75 ± 1.20 % ID/g
biodistribution, pancreas ([1]; 3 h after i.v. injection): 0.99 ± 0.46 % ID/g
biodistribution, pancreas ([1]; 24 h after i.v. injection): 0.0052 ± 0.0021 % ID/g
biodistribution, spleen ([1]; 5 min after i.v. injection): 3.92 ± 0.99 % ID/g
biodistribution, spleen ([1]; 30 min after i.v. injection): 2.23 ± 0.34 % ID/g
biodistribution, spleen ([1]; 1 h after i.v. injection): 0.68 ± 0.12 % ID/g
biodistribution, spleen ([1]; 3 h after i.v. injection): 0.15 ± 0.05 % ID/g
biodistribution, spleen ([1]; 24 h after i.v. injection): 0.0012 ± 0.0010 % ID/g
biodistribution, tumor uptake ([1]; 5 min after i.v. injection): 2.8 ± 0.8 % ID/g and 2.78 ± 0.83 % ID/g
biodistribution, tumor uptake ([1]; 30 min after i.v. injection): 2.7 ± 0.6 % ID/g and 2.68 ± 0.56 % ID/g
biodistribution, tumor uptake ([1]; 1 h after i.v. injection): 1.53 ± 0.66 % ID/g
biodistribution, tumor uptake ([1]; 3 h after i.v. injection): 0.65 ± 0.16 % ID/g
biodistribution, tumor uptake ([1]; 24 h after i.v. injection): 0.0012 ± 0.0007 % ID/g
biodistribution, thyroid ([1]; thyroid, 5 min after i.v. injection): 2.51 ± 0.39 % ID/g
thyroid uptake ([1]; thyroid, 5 min after injection): 2.5 ± 0.4 % ID/organ
biodistribution, thyroid ([1]; thyroid, 30 min after i.v. injection): 1.38 ± 0.38 % ID/g
biodistribution, thyroid ([1]; thyroid, 1 h after i.v. injection): 0.97 ± 0.28 % ID/g
biodistribution, thyroid ([1]; thyroid, 3 h after i.v. injection): 0.65 ± 0.29 % ID/g
thyroid activity ([1]; thyroid, 3 h after injection): approximately 0.7 % ID/organ
biodistribution, thyroid ([1]; thyroid, 24 h after i.v. injection): 0.6527 ± 0.2135 % ID/g
thyroid activity ([1]; thyroid, 24 h after injection): approximately 0.7 % ID/organ
thyroid activity as share of the administered activity ([1]; thyroid, 24 h after injection): less than 1%
Structure (SMILES): C[C@](N)(/C=C/[123I])C(=O)O [[^123I]8, (S)-amino-2-methyl-4-[^123I]iodo-3-(E)-butenoic acid, reference compound]
uptake relative to control (DBT glioma cells; Na BCH condition (BCH 10 mM, system L inhibitor, sodium buffer)): 39 ± 12%
uptake compared to sodium control (DBT glioma cells; choline + BCH (sodium-free, Cho-BCH)): 31 ± 12%
uptake compared to the sodium control (DBT glioma cells; choline control (sodium-free, Cho-sucrose)): 33 ± 6.6%
uptake relative to the control (DBT glioma cells; in the presence of MeAIB (10 mM, system A inhibitor), sodium buffer): 25 ± 3.4%
